# Tested on: Fibroblast
# Assay: Multiplex assay against human fibroblast
# Type: toxicity, cell-based
# Summary of the method: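 Values for tubulin, mitochondrial-mass and membrane-permeability phenotypes are per cents of cells with healthy nuclei. These cells were identified by CellPathfinder machine-learning gating of live cells that had been stained at seeding with Hoechst33342, BioTracker Green Microtubule Cytoskeleton Dye, MitoTracker Red and Annexin V Alexa Fluor 680 and imaged on a CQ1 microscope at 37°C and 5% CO2 after compound addition. The gating first set Hoechst high-intensity objects apart from normal cells, then split normal cells into healthy, pyknosed or fragmented nuclei, and pyknosed cells into mitotic or apoptotic.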
# [1] = 12 h, 1 µM, compound concentration 1 uM, replicate 1
# [2] = 12 h, 1 µM, compound concentration 1 uM, replicate 2
# [3] = 12 h, 10 µM, compound concentration 10 uM, replicate 1
# [4] = 12 h, 10 µM, compound concentration 10 uM, replicate 2
# [5] = 24 h, 1 µM, compound concentration 1 uM, replicate 1
# [6] = 24 h, 1 µM, compound concentration 1 uM, replicate 2
# [7] = 24 h, 10 µM, compound concentration 10 uM, replicate 1
# [8] = 24 h, 10 µM, compound concentration 10 uM, replicate 2
# [9] = 48 h, 1 µM, compound concentration 1 uM, replicate 1
# [10] = 48 h, 1 µM, compound concentration 1 uM, replicate 2
# [11] = 48 h, 10 µM, compound concentration 10 uM, replicate 1
# [12] = 48 h, 10 µM, compound concentration 10 uM, replicate 2
smiles,measurement,setting,value
CCNC1(C(N)=O)CCN(c2ncnc3c2nc(-c2ccccc2Cl)n3-c2ccc(Cl)cc2)CC1 [OTENABANT],Population Apoptotic (%),[1],26%
same,Population Fragmented Nuclei (%),[1],19%
same,Population Healthy Nuclei (%),[1],63%
same,Population Hoechst High Intensity Objects (%),[1],6%
same,Population Membrane Permeable-Phenotype (%),[1],1%
same,Population Mitochondria Different-Phenotype (%),[1],7%
same,Population Mitotic Cells (%),[1],73%
same,Population Normal (%),[1],93%
same,Population Pyknosed Nuclei (%),[1],17%
same,Population Tubulin-Different-Phenotype (%),[1],44%
same,Total Cell Count,[1],161
same,Population Apoptotic (%),[2],37%
same,Population Fragmented Nuclei (%),[2],25%
same,Population Healthy Nuclei (%),[2],48%
same,Population Hoechst High Intensity Objects (%),[2],2%
same,Population Membrane Permeable-Phenotype (%),[2],6%
same,Population Mitochondria Different-Phenotype (%),[2],10%
same,Population Mitotic Cells (%),[2],62%
same,Population Normal (%),[2],97%
same,Population Pyknosed Nuclei (%),[2],26%
same,Population Tubulin-Different-Phenotype (%),[2],50%
same,Total Cell Count,[2],156
same,Population Apoptotic (%),[3],57%
same,Population Fragmented Nuclei (%),[3],22%
same,Population Healthy Nuclei (%),[3],64%
same,Population Hoechst High Intensity Objects (%),[3],4%
same,Population Membrane Permeable-Phenotype (%),[3],0%
same,Population Mitochondria Different-Phenotype (%),[3],16%
same,Population Mitotic Cells (%),[3],42%
same,Population Normal (%),[3],95%
same,Population Pyknosed Nuclei (%),[3],12%
same,Population Tubulin-Different-Phenotype (%),[3],90%
same,Total Cell Count,[3],170
same,Population Apoptotic (%),[4],40%
same,Population Fragmented Nuclei (%),[4],30%
same,Population Healthy Nuclei (%),[4],48%
same,Population Hoechst High Intensity Objects (%),[4],3%
same,Population Membrane Permeable-Phenotype (%),[4],12%
same,Population Mitochondria Different-Phenotype (%),[4],18%
same,Population Mitotic Cells (%),[4],59%
same,Population Normal (%),[4],96%
same,Population Pyknosed Nuclei (%),[4],21%
same,Population Tubulin-Different-Phenotype (%),[4],87%
same,Total Cell Count,[4],216
same,Population Apoptotic (%),[5],26%
same,Population Fragmented Nuclei (%),[5],17%
same,Population Healthy Nuclei (%),[5],66%
same,Population Hoechst High Intensity Objects (%),[5],4%
same,Population Membrane Permeable-Phenotype (%),[5],0%
same,Population Mitochondria Different-Phenotype (%),[5],8%
same,Population Mitotic Cells (%),[5],73%
same,Population Normal (%),[5],95%
same,Population Pyknosed Nuclei (%),[5],15%
same,Population Tubulin-Different-Phenotype (%),[5],44%
same,Total Cell Count,[5],154
same,Population Apoptotic (%),[6],34%
same,Population Fragmented Nuclei (%),[6],27%
same,Population Healthy Nuclei (%),[6],43%
same,Population Hoechst High Intensity Objects (%),[6],5%
same,Population Membrane Permeable-Phenotype (%),[6],9%
same,Population Mitochondria Different-Phenotype (%),[6],14%
same,Population Mitotic Cells (%),[6],65%
same,Population Normal (%),[6],94%
same,Population Pyknosed Nuclei (%),[6],29%
same,Population Tubulin-Different-Phenotype (%),[6],57%
same,Total Cell Count,[6],155
same,Population Apoptotic (%),[7],54%
same,Population Fragmented Nuclei (%),[7],22%
same,Population Healthy Nuclei (%),[7],64%
same,Population Hoechst High Intensity Objects (%),[7],2%
same,Population Membrane Permeable-Phenotype (%),[7],0%
same,Population Mitochondria Different-Phenotype (%),[7],37%
same,Population Mitotic Cells (%),[7],45%
same,Population Normal (%),[7],97%
same,Population Pyknosed Nuclei (%),[7],12%
same,Population Tubulin-Different-Phenotype (%),[7],96%
same,Total Cell Count,[7],174
same,Population Fragmented Nuclei (%),[8],37%
same,Population Healthy Nuclei (%),[8],48%
same,Population Hoechst High Intensity Objects (%),[8],5%
same,Population Membrane Permeable-Phenotype (%),[8],7%
same,Population Mitochondria Different-Phenotype (%),[8],30%
same,Population Normal (%),[8],94%
same,Population Pyknosed Nuclei (%),[8],13%
same,Population Tubulin-Different-Phenotype (%),[8],88%
same,Total Cell Count,[8],235
same,Population Apoptotic (%),[9],68%
same,Population Fragmented Nuclei (%),[9],18%
same,Population Healthy Nuclei (%),[9],69%
same,Population Hoechst High Intensity Objects (%),[9],8%
same,Population Membrane Permeable-Phenotype (%),[9],0%
same,Population Mitochondria Different-Phenotype (%),[9],3%
same,Population Mitotic Cells (%),[9],31%
same,Population Normal (%),[9],91%
same,Population Pyknosed Nuclei (%),[9],12%
same,Population Tubulin-Different-Phenotype (%),[9],41%
same,Total Cell Count,[9],167
same,Population Apoptotic (%),[10],59%
same,Population Fragmented Nuclei (%),[10],33%
same,Population Healthy Nuclei (%),[10],42%
same,Population Hoechst High Intensity Objects (%),[10],5%
same,Population Membrane Permeable-Phenotype (%),[10],13%
same,Population Mitochondria Different-Phenotype (%),[10],18%
same,Population Mitotic Cells (%),[10],40%
same,Population Normal (%),[10],94%
same,Population Pyknosed Nuclei (%),[10],23%
same,Population Tubulin-Different-Phenotype (%),[10],72%
same,Total Cell Count,[10],143
same,Population Apoptotic (%),[11],78%
same,Population Fragmented Nuclei (%),[11],30%
same,Population Healthy Nuclei (%),[11],61%
same,Population Hoechst High Intensity Objects (%),[11],8%
same,Population Membrane Permeable-Phenotype (%),[11],0%
same,Population Mitochondria Different-Phenotype (%),[11],49%
same,Population Mitotic Cells (%),[11],21%
same,Population Normal (%),[11],91%
same,Population Pyknosed Nuclei (%),[11],8%
same,Population Tubulin-Different-Phenotype (%),[11],92%
same,Total Cell Count,[11],187
same,Population Apoptotic (%),[12],61%
same,Population Fragmented Nuclei (%),[12],46%
same,Population Healthy Nuclei (%),[12],47%
same,Population Hoechst High Intensity Objects (%),[12],2%
same,Population Membrane Permeable-Phenotype (%),[12],7%
same,Population Mitochondria Different-Phenotype (%),[12],26%
same,Population Mitotic Cells (%),[12],38%
same,Population Normal (%),[12],97%
same,Population Pyknosed Nuclei (%),[12],6%
same,Population Tubulin-Different-Phenotype (%),[12],89%
same,Total Cell Count,[12],299
O=C1COc2nccc(-c3ccccc3F)c2CN1Cc1cc(C(F)(F)F)cc(C(F)(F)F)c1,Population Apoptotic (%),[1],38%
same,Population Fragmented Nuclei (%),[1],12%
same,Population Healthy Nuclei (%),[1],74%
same,Population Hoechst High Intensity Objects (%),[1],2%
same,Population Membrane Permeable-Phenotype (%),[1],1%
same,Population Mitochondria Different-Phenotype (%),[1],7%
same,Population Mitotic Cells (%),[1],61%
same,Population Normal (%),[1],97%
same,Population Pyknosed Nuclei (%),[1],13%
same,Population Tubulin-Different-Phenotype (%),[1],27%
same,Total Cell Count,[1],195
same,Population Apoptotic (%),[2],29%
same,Population Fragmented Nuclei (%),[2],17%
same,Population Healthy Nuclei (%),[2],62%
same,Population Hoechst High Intensity Objects (%),[2],0%
same,Population Mitochondria Different-Phenotype (%),[2],5%
same,Population Mitotic Cells (%),[2],70%
same,Population Normal (%),[2],99%
same,Population Pyknosed Nuclei (%),[2],20%
same,Population Tubulin-Different-Phenotype (%),[2],32%
same,Total Cell Count,[2],135
same,Population Apoptotic (%),[3],54%
same,Population Fragmented Nuclei (%),[3],15%
same,Population Healthy Nuclei (%),[3],69%
same,Population Hoechst High Intensity Objects (%),[3],5%
same,Population Membrane Permeable-Phenotype (%),[3],0%
same,Population Mitochondria Different-Phenotype (%),[3],10%
same,Population Mitotic Cells (%),[3],45%
same,Population Normal (%),[3],94%
same,Population Pyknosed Nuclei (%),[3],14%
same,Population Tubulin-Different-Phenotype (%),[3],66%
same,Total Cell Count,[3],161
same,Population Apoptotic (%),[4],37%
same,Population Fragmented Nuclei (%),[4],24%
same,Population Healthy Nuclei (%),[4],51%
same,Population Hoechst High Intensity Objects (%),[4],8%
same,Population Membrane Permeable-Phenotype (%),[4],4%
same,Population Mitochondria Different-Phenotype (%),[4],12%
same,Population Mitotic Cells (%),[4],62%
same,Population Normal (%),[4],91%
same,Population Pyknosed Nuclei (%),[4],23%
same,Population Tubulin-Different-Phenotype (%),[4],50%
same,Total Cell Count,[4],132
same,Population Apoptotic (%),[5],53%
same,Population Fragmented Nuclei (%),[5],11%
same,Population Healthy Nuclei (%),[5],74%
same,Population Hoechst High Intensity Objects (%),[5],3%
same,Population Membrane Permeable-Phenotype (%),[5],0%
same,Population Mitochondria Different-Phenotype (%),[5],6%
same,Population Mitotic Cells (%),[5],46%
same,Population Normal (%),[5],96%
same,Population Pyknosed Nuclei (%),[5],14%
same,Population Tubulin-Different-Phenotype (%),[5],23%
same,Total Cell Count,[5],203
same,Population Apoptotic (%),[6],34%
same,Population Fragmented Nuclei (%),[6],20%
same,Population Healthy Nuclei (%),[6],58%
same,Population Hoechst High Intensity Objects (%),[6],2%
same,Population Membrane Permeable-Phenotype (%),[6],2%
same,Population Mitochondria Different-Phenotype (%),[6],3%
same,Population Mitotic Cells (%),[6],65%
same,Population Normal (%),[6],97%
same,Population Pyknosed Nuclei (%),[6],20%
same,Population Tubulin-Different-Phenotype (%),[6],39%
same,Total Cell Count,[6],142
same,Population Apoptotic (%),[7],66%
same,Population Fragmented Nuclei (%),[7],18%
same,Population Healthy Nuclei (%),[7],71%
same,Population Hoechst High Intensity Objects (%),[7],3%
same,Population Membrane Permeable-Phenotype (%),[7],0%
same,Population Mitochondria Different-Phenotype (%),[7],11%
same,Population Mitotic Cells (%),[7],33%
same,Population Normal (%),[7],96%
same,Population Pyknosed Nuclei (%),[7],9%
same,Population Tubulin-Different-Phenotype (%),[7],57%
same,Total Cell Count,[7],162
same,Population Apoptotic (%),[8],55%
same,Population Fragmented Nuclei (%),[8],26%
same,Population Healthy Nuclei (%),[8],56%
same,Population Hoechst High Intensity Objects (%),[8],6%
same,Population Membrane Permeable-Phenotype (%),[8],7%
same,Population Mitochondria Different-Phenotype (%),[8],5%
same,Population Mitotic Cells (%),[8],45%
same,Population Normal (%),[8],93%
same,Population Pyknosed Nuclei (%),[8],16%
same,Population Tubulin-Different-Phenotype (%),[8],61%
same,Total Cell Count,[8],129
same,Population Apoptotic (%),[9],75%
same,Population Fragmented Nuclei (%),[9],16%
same,Population Healthy Nuclei (%),[9],75%
same,Population Hoechst High Intensity Objects (%),[9],5%
same,Population Membrane Permeable-Phenotype (%),[9],0%
same,Population Mitochondria Different-Phenotype (%),[9],4%
same,Population Mitotic Cells (%),[9],25%
same,Population Normal (%),[9],94%
same,Population Pyknosed Nuclei (%),[9],8%
same,Population Tubulin-Different-Phenotype (%),[9],28%
same,Total Cell Count,[9],210
same,Population Apoptotic (%),[10],31%
same,Population Fragmented Nuclei (%),[10],29%
same,Population Healthy Nuclei (%),[10],55%
same,Population Hoechst High Intensity Objects (%),[10],6%
same,Population Membrane Permeable-Phenotype (%),[10],1%
same,Population Mitochondria Different-Phenotype (%),[10],1%
same,Population Mitotic Cells (%),[10],68%
same,Population Normal (%),[10],93%
same,Population Pyknosed Nuclei (%),[10],14%
same,Population Tubulin-Different-Phenotype (%),[10],25%
same,Total Cell Count,[10],143
same,Population Apoptotic (%),[11],72%
same,Population Fragmented Nuclei (%),[11],20%
same,Population Healthy Nuclei (%),[11],72%
same,Population Hoechst High Intensity Objects (%),[11],2%
same,Population Membrane Permeable-Phenotype (%),[11],0%
same,Population Mitochondria Different-Phenotype (%),[11],14%
same,Population Mitotic Cells (%),[11],27%
same,Population Normal (%),[11],97%
same,Population Pyknosed Nuclei (%),[11],6%
same,Population Tubulin-Different-Phenotype (%),[11],62%
same,Total Cell Count,[11],172
same,Population Apoptotic (%),[12],60%
same,Population Fragmented Nuclei (%),[12],39%
same,Population Healthy Nuclei (%),[12],49%
same,Population Hoechst High Intensity Objects (%),[12],5%
same,Population Membrane Permeable-Phenotype (%),[12],1%
same,Population Mitochondria Different-Phenotype (%),[12],8%
same,Population Mitotic Cells (%),[12],40%
same,Population Normal (%),[12],94%
same,Population Pyknosed Nuclei (%),[12],11%
same,Population Tubulin-Different-Phenotype (%),[12],47%
same,Total Cell Count,[12],144

# Reference: ChEMBL document CHEMBL5058577, “EUbOPEN Chemogenomics Library 2 (Multiplex)” (2022)
